Test results: ChEMBL document CHEMBL1212766, “Dose escalation study of the safety, tolerability, and pharmacokinetics of nemonoxacin (TG-873870), a novel potent broad-spectrum nonfluorinated quinolone, in healthy volunteers” (Antimicrob Agents Chemother, 2010)
Values after ≈ are worked out from the molar mass of the structure shown.

Key:
[1] = Cmax in healthy human at 250 mg, po administered as single dose; settings: in vivo
[2] = Tmax in healthy human at 125 mg, po administered as single dose; settings: in vivo
[3] = Cmax in healthy human at 1000 mg, po administered as single dose; settings: in vivo
Homo sapiens [4] = assay: Toxicity in healthy human assessed as occurrence of ear pain at 500 […], po; format: organism-based; design: route oral; settings: in vivo
[5] = Tmax in healthy human at 250 mg, po administered as single dose; settings: in vivo
Streptococcus pneumoniae [6] = assay: Antimicrobial activity against penicillin-intermediate Streptococcus pneumoniae; format: functional
[7] = Renal clearance in healthy human at 1500 […], po administered as single dose; format: ADME, organism-based, Kidney; design: route oral; settings: in vivo, read-out: CL_renal (converted)
Summary of the method: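 Renal clearance (CL_r) came from noncompartmental analysis of plasma drawn through 96 h and urine collected over fixed intervals to 96 h. Subjects were fasted healthy volunteers, six per dose cohort, given one oral dose with 240 ml water. Plasma and urine were assayed by LC-MS/MS after solid-phase extraction, with urine LLOQ 200 ng/ml. Values are means (SD).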

Homo sapiens [8] = assay: Toxicity in healthy human assessed as occurrence of oral hypoesthesia at 125 […], po; format: organism-based; design: route oral; settings: in vivo
[9] = Terminal phase elimination half-life in healthy human at 50 […], po administered single dose; format: ADME, organism-based; design: route oral; settings: in vivo
Summary of the method: (§1)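 After one fasted oral dose (six healthy subjects per cohort), plasma was sampled from 0.5 to 96 h and assayed by LC-MS/MS (LLOQ 5 ng/ml). λz came from least-squares regression on at least the last three log-concentration points, and t1/2 = 0.693/λz. Values are means (SD).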

Staphylococcus aureus [10] = assay: Antimicrobial activity against methicillin-sensitive Staphylococcus aureus; format: functional
Homo sapiens [11] = assay: Toxicity in healthy human assessed as occurrence of pruritus at 50 […], po; format: organism-based; design: route oral; settings: in vivo
Staphylococcus aureus [12] = assay: Antimicrobial activity against methicillin-resistant Staphylococcus aureus; format: functional
Homo sapiens [13] = assay: Toxicity in healthy human assessed as occurrence of contact dermatitis at 25 […], po; format: organism-based; design: route oral; settings: in vivo
Summary of the method: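 Randomized, double-blind, placebo-controlled single ascending oral doses in healthy volunteers (cohorts of 6 active, 2 placebo; 25–1,500 mg). After a 10-h fast, dose given with 240 ml water; fasting continued 4 h. Subjects were confined to 96 h postdose. AEs were recorded throughout dosing and at follow-up, reported as number and percentage of subjects with events per treatment.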

Homo sapiens [14] = assay: Toxicity in healthy human assessed as occurrence of erythema at 50 […], po; format: organism-based; design: route oral; settings: in vivo
[15] = Renal clearance in healthy human at 250 mg, po administered as single dose; settings: in vivo, read-out: CL_renal (converted)
[16] = Renal clearance in healthy human at 500 mg, po administered as single dose; settings: in vivo, read-out: CL_renal (converted)
[17] = Terminal phase elimination half-life in healthy human at 500 […], po administered single dose; format: ADME, organism-based; design: route oral; settings: in vivo
Summary of the method: as §1

[18] = Clearance in healthy human assessed as recovery of unchanged drug in urine at 25 […], po administered as single dose; format: ADME, organism-based; design: route oral; settings: read-out: Recovered in urine
Summary of the method: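 Healthy volunteers, six on drug per cohort, fasted 10 h and given one oral dose with 240 ml water, then fasted 4 h more. Urine was pooled over intervals from 0-2 to 72-96 h and stored at about −70°C. Drug was measured by solid-phase extraction and LC-MS/MS (LLOQ 200 ng/ml), giving the percent of dose recovered unchanged. Values are means (SD).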

Homo sapiens [19] = assay: Toxicity in healthy human assessed as occurrence of pruritus at 1500 […], po; format: organism-based; design: route oral; settings: in vivo
Streptococcus pneumoniae [20] = assay: Antimicrobial activity against Streptococcus pneumoniae; format: functional
[21] = Tmax in healthy human at 50 mg, po administered as single dose; settings: in vivo
[22] = Renal clearance in healthy human at 125 mg, po administered as single dose; settings: in vivo, read-out: CL_renal (converted)
Homo sapiens [23] = assay: Clearance in healthy human at 25 […], po administered as single dose; format: ADME, organism-based; design: route oral; settings: in vivo
Summary of the method: (§2)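 Randomized, double-blind, placebo-controlled single ascending oral dose in fasted healthy subjects (six on drug per cohort, with 240 ml water). Plasma sampled predose through 96 h and assayed by validated LC-MS/MS over 5–5,000 ng/ml. Oral clearance (CL_o) came from noncompartmental analysis, with AUC_0-∞ from linear trapezoids plus C_last/λz. Values are means (SD).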

Staphylococcus aureus [24] = assay: Ratio of fAUC to MIC90 for methicillin-sensitive Staphylococcus aureus; format: functional
Summary of the method: (§3)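 Fasted healthy adults got a single oral 500 mg dose with 240 ml water. Plasma was sampled predose to 96 h and assayed by LC-MS/MS (5–5,000 ng/ml). Cmax was read from individual profiles, and AUC0-∞ came from linear trapezoid plus extrapolation. Free fraction was measured by ultrafiltration (30,000 MWCO) of 0.5 and 6 h plasma. Free exposure was divided by the isolate MIC90.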

Homo sapiens [25] = assay: Toxicity in healthy human assessed as occurrence of contact dermatitis at 500 […], po; format: organism-based; design: route oral; settings: in vivo
Homo sapiens [26] = assay: Clearance in healthy human at 250 mg, po administered as single dose; settings: in vivo
[27] = Terminal phase elimination half-life in healthy human at 125 […], po administered single dose; format: ADME, organism-based; design: route oral; settings: in vivo
Summary of the method: as §1

Homo sapiens [28] = assay: Toxicity in healthy human assessed as occurrence of headache at 1000 […], po; format: organism-based; design: route oral; settings: in vivo
Homo sapiens [29] = assay: Terminal volume of distribution in healthy human at 1500 mg, po administered as single dose; settings: in vivo
[30] = Cmax in healthy human at 125 mg, po administered as single dose; settings: in vivo
Homo sapiens [31] = assay: Toxicity in healthy human assessed as occurrence of headache at 500 […], po; format: organism-based; design: route oral; settings: in vivo
Homo sapiens [32] = assay: Toxicity in healthy human assessed as occurrence of pustular rashes at 125 […], po; format: organism-based; design: route oral; settings: in vivo
Homo sapiens [33] = assay: Toxicity in healthy human assessed as occurrence of erythema at 1000 […], po; format: organism-based; design: route oral; settings: in vivo
Homo sapiens [34] = assay: Clearance in healthy human at 125 […], po administered as single dose; format: ADME, organism-based; design: route oral; settings: in vivo
Summary of the method: as §2

Homo sapiens [35] = assay: Toxicity in healthy human assessed as occurrence of headache at 1500 […], po; format: organism-based; design: route oral; settings: in vivo
Homo sapiens [36] = assay: Clearance in healthy human at 500 mg, po administered as single dose; settings: in vivo
Homo sapiens [37] = assay: Toxicity in healthy human assessed as occurrence of oral hypoesthesia at 1500 […], po; format: organism-based; design: route oral; settings: in vivo
Streptococcus pneumoniae [38] = assay: Ratio of fCmax to MIC90 for penicillin-resistant Streptococcus pneumoniae; format: functional
Summary of the method: as §3

[39] = Terminal phase elimination half-life in healthy human at 250 […], po administered single dose; format: ADME, organism-based; design: route oral; settings: in vivo
Summary of the method: as §1

Homo sapiens [40] = assay: Terminal volume of distribution in healthy human at 250 mg, po administered as single dose; settings: in vivo

COc1c(N2C[C@@H](C)C[C@H](N)C2)ccc2c(=O)c(C(=O)O)cn(C3CC3)c12 [NEMONOXACIN]
Cmax [1]: 2.4 µg/mL
Tmax [2]: 0.75 h
Cmax [3]: 7.22 µg/mL
Activity (Homo sapiens [4]): 0%
Tmax [5]: 0.92 h
MIC90 (Streptococcus pneumoniae [6]): 0.015 mg/L (≈ 0.0404 µM)
CL renal [7]: 0.069 L/h/kg
Activity (Homo sapiens [8]): 0%
half-life [9]: 8.49 h
MIC90 (Staphylococcus aureus [10]): 0.12 mg/L (≈ 0.323 µM)
Activity (Homo sapiens [11]): 17%
MIC90 (Staphylococcus aureus [12]): 0.06 mg/L (≈ 0.162 µM)
Activity (Homo sapiens [13]): 50%
Activity (Homo sapiens [14]): 0%
CL renal [15]: 0.11 L/h/kg
CL renal [16]: 0.068 L/h/kg
half-life [17]: 14.8 h
dose excreted [18]: 56.2%
Activity (Homo sapiens [19]): 50%
MIC90 (Streptococcus pneumoniae [20]): 0.015 mg/L (≈ 0.0404 µM)
Tmax [21]: 1.08 h
CL renal [22]: 0.08 L/h/kg
CL (Homo sapiens [23]): 0.3 L/h/kg
Ratio (Staphylococcus aureus [24]): 227
Activity (Homo sapiens [25]): 0%
CL (Homo sapiens [26]): 0.24 L/h/kg
half-life [27]: 11.1 h
Activity (Homo sapiens [28]): 17%
Vbeta (Homo sapiens [29]): 3.42 L/kg
Cmax [30]: 1.22 µg/mL
Activity (Homo sapiens [31]): 0%
Activity (Homo sapiens [32]): 17%
Activity (Homo sapiens [33]): 17%
CL (Homo sapiens [34]): 0.22 L/h/kg
Activity (Homo sapiens [35]): 17%
CL (Homo sapiens [36]): 0.2 L/h/kg
Activity (Homo sapiens [37]): 0%
Ratio (Streptococcus pneumoniae [38]): 95
half-life [39]: 10.9 h
Vbeta (Homo sapiens [40]): 3.58 L/kg
